Results published in ChEMBL document CHEMBL1145439, “Fluorine-18-labeled benzamide analogues for imaging the sigma2 receptor status of solid tumors with positron emission tomography” (J Med Chem, 2007).

Experiments:
[1] = tested on: Heart; experiment: Biodistribution in heart of mouse EMT6 tumor bearing BALB/c mouse at 10 to 20 uCi after 5 mins; format: ADME, organism-based; conditions: in vivo
In short: (§1)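 EMT-6 cells (5×10^5 in 100 µL PBS) implanted s.c. in scapular region of female Balb/c mice (~2 months, 17-22 g); studied 7-10 days later at ~0.2 cm3 tumor. 18F tracer 10-20 µCi in 100-150 µL saline via tail vein; ≥4 mice per time point; tissue removed at sacrifice, weighed, gamma-counted; %ID/g calculated.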

[2] = tested on: Blood; experiment: Biodistribution in blood of mouse EMT6 tumor bearing BALB/c mouse at 10 to 20 uCi after 60 mins; format: ADME, organism-based; conditions: in vivo, 1 h; in short: as §1
[3] = tested on: Adipose tissue; experiment: Biodistribution in fat of mouse EMT6 tumor bearing BALB/c mouse at 10 to 20 uCi after 120 mins; format: ADME, organism-based; conditions: in vivo, 2 h; in short: as §1
[4] = tested on: Blood; experiment: Biodistribution in blood of mouse EMT6 tumor bearing BALB/c mouse at 10 to 20 uCi after 30 mins; format: ADME, organism-based; conditions: in vivo, 0.5 h; in short: as §1
[5] = tested on: Kidney; experiment: Biodistribution in kidney of mouse EMT6 tumor bearing BALB/c mouse at 10 to 20 uCi after 30 mins; format: ADME, organism-based; conditions: in vivo, 0.5 h; in short: as §1
[6] = tested on: Lung; experiment: Biodistribution in lung of mouse EMT6 tumor bearing BALB/c mouse at 10 to 20 uCi after 5 mins; format: ADME, organism-based; conditions: in vivo; in short: as §1
[7] = tested on: Adipose tissue; experiment: Biodistribution in fat of mouse EMT6 tumor bearing BALB/c mouse at 10 to 20 uCi after 30 mins; format: ADME, organism-based; conditions: in vivo, 0.5 h; in short: as §1
[8] = tested on: Liver; experiment: Biodistribution in liver of mouse EMT6 tumor bearing BALB/c mouse at 10 to 20 uCi after 120 mins; format: ADME, organism-based; conditions: in vivo, 2 h; in short: as §1
[9] = tested on: Liver; experiment: Biodistribution in liver of mouse EMT6 tumor bearing BALB/c mouse at 10 to 20 uCi after 5 mins; format: ADME, organism-based; conditions: in vivo; in short: as §1
[10] = tested on: Blood; experiment: Biodistribution in blood of mouse EMT6 tumor bearing BALB/c mouse at 10 to 20 uCi after 5 mins; format: ADME, organism-based; conditions: in vivo; in short: as §1
[11] = tested on: Bone; experiment: Biodistribution in bone of mouse EMT6 tumor bearing BALB/c mouse at 10 to 20 uCi after 60 mins; format: ADME, organism-based, Bone element; conditions: in vivo, 1 h; in short: as §1
[12] = tested on: EMT6; experiment: Biodistribution in tumor of EMT6 tumor bearing BALB/c mouse 10 to 20 uCi after 30 mins; format: ADME, organism-based; conditions: emt6, 0.5 h; in short: as §1
[13] = tested on: Kidney; experiment: Biodistribution in kidney of mouse EMT6 tumor bearing BALB/c mouse at 10 to 20 uCi after 5 mins; format: ADME, organism-based; conditions: in vivo; in short: as §1
[14] = tested on: EMT6; experiment: Biodistribution in tumor of mouse EMT6 tumor bearing BALB/c mouse at 10 to 20 uCi after 5 mins; format: ADME, organism-based; conditions: emt6, 5 min; in short: as §1
[15] = tested on: Heart; experiment: Biodistribution in heart of mouse EMT6 tumor bearing BALB/c mouse at 10 to 20 uCi after 30 mins; format: ADME, organism-based; conditions: in vivo, 0.5 h; in short: as §1
[16] = tested on: Muscle tissue; experiment: Biodistribution in muscle of mouse EMT6 tumor bearing BALB/c mouse at 10 to 20 uCi after 120 mins; format: ADME, organism-based; conditions: in vivo, 2 h; in short: as §1
[17] = tested on: Bone; experiment: Biodistribution in bone of mouse EMT6 tumor bearing BALB/c mouse at 10 to 20 uCi after 30 mins; format: ADME, organism-based, Bone element; conditions: in vivo, 0.5 h; in short: as §1
[18] = tested on: Blood; experiment: Biodistribution in blood of mouse EMT6 tumor bearing BALB/c mouse at 10 to 20 uCi after 120 mins; format: ADME, organism-based; conditions: in vivo, 2 h; in short: as §1
[19] = tested on: Heart; experiment: Biodistribution in heart of EMT6 tumor bearing BALB/c mouse at 10 to 20 uCi after 120 mins; format: ADME, organism-based; conditions: in vivo, 2 h; in short: as §1
[20] = tested on: EMT6; experiment: Biodistribution in tumor of mouse EMT6 tumor bearing BALB/c mouse at 10 to 20 uCi after 60 mins; format: ADME, organism-based; conditions: emt6, 1 h; in short: as §1
[21] = tested on: Lung; experiment: Biodistribution in lung of mouse EMT6 tumor bearing BALB/c mouse at 10 to 20 uCi after 120 mins; format: ADME, organism-based; conditions: in vivo, 2 h; in short: as §1
[22] = tested on: Brain; experiment: Biodistribution in brain of EMT6 tumor bearing BALB/c mouse at 10 to 20 uCi after 60 mins; format: ADME, organism-based; conditions: in vivo, 1 h; in short: as §1
[23] = tested on: Brain; experiment: Biodistribution in brain of mouse EMT6 tumor bearing BALB/c mouse at 10 to 20 uCi after 120 mins; format: ADME, organism-based; conditions: in vivo, 2 h; in short: as §1
[24] = tested on: Liver; experiment: Biodistribution in liver of mouse EMT6 tumor bearing BALB/c mouse at 10 to 20 uCi after 30 mins; format: ADME, organism-based; conditions: in vivo, 0.5 h; in short: as §1
[25] = tested on: Muscle tissue; experiment: Biodistribution in muscle of EMT6 tumor bearing BALB/c mouse at 10 to 20 uCi after 5 mins; format: ADME, organism-based; conditions: in vivo; in short: as §1
[26] = tested on: Brain; experiment: Biodistribution in brain of EMT6 tumor bearing BALB/c mouse at 10 to 20 uCi after 5 mins; format: ADME, organism-based; conditions: in vivo; in short: as §1
[27] = tested on: Muscle tissue; experiment: Biodistribution in muscle of mouse EMT6 tumor bearing BALB/c mouse at 10 to 20 uCi after 60 mins; format: ADME, organism-based; conditions: in vivo, 1 h; in short: as §1
[28] = tested on: Adipose tissue; experiment: Biodistribution in fat of mouse EMT6 tumor bearing BALB/c mouse at 10 to 20 uCi after 60 mins; format: ADME, organism-based; conditions: in vivo, 1 h; in short: as §1
[29] = tested on: Muscle tissue; experiment: Biodistribution in muscle of mouse EMT6 tumor bearing BALB/c mouse at 10 to 20 uCi after 30 mins; format: ADME, organism-based; conditions: in vivo, 0.5 h; in short: as §1
[30] = tested on: Bone; experiment: Biodistribution in bone of mouse EMT6 tumor bearing BALB/c mouse at 10 to 20 uCi after 5 mins; format: ADME, organism-based, Bone element; conditions: in vivo; in short: as §1
[31] = tested on: EMT6; experiment: Biodistribution in tumor of mouse EMT6 tumor bearing BALB/c mouse at 10 to 20 uCi after 120 mins; format: ADME, organism-based; conditions: emt6, 2 h; in short: as §1
[32] = tested on: Liver; experiment: Biodistribution in liver of mouse EMT6 tumor bearing BALB/c mouse at 10 to 20 uCi after 60 mins; format: ADME, organism-based; conditions: in vivo, 1 h; in short: as §1
[33] = tested on: Bone; experiment: Biodistribution in bone of mouse EMT6 tumor bearing BALB/c mouse at 10 to 20 uCi after 120 mins; format: ADME, organism-based, Bone element; conditions: in vivo, 2 h; in short: as §1
[34] = tested on: Lung; experiment: Biodistribution in lung of mouse EMT6 tumor bearing BALB/c mouse at 10 to 20 uCi after 60 mins; format: ADME, organism-based; conditions: in vivo, 1 h; in short: as §1
[35] = tested on: Kidney; experiment: Biodistribution in kidney of mouse EMT6 tumor bearing BALB/c mouse at 10 to 20 uCi after 120 mins; format: ADME, organism-based; conditions: in vivo, 2 h; in short: as §1
[36] = tested on: Lung; experiment: Biodistribution in lung of mouse EMT6 tumor bearing BALB/c mouse at 10 to 20 uCi after 30 mins; format: ADME, organism-based; conditions: in vivo, 0.5 h; in short: as §1
[37] = tested on: Adipose tissue; experiment: Biodistribution in fat of mouse EMT6 tumor bearing BALB/c mouse at 10 to 20 uCi after 5 mins; format: ADME, organism-based; conditions: in vivo; in short: as §1
[38] = tested on: Heart; experiment: Biodistribution in heart of mouse EMT6 tumor bearing BALB/c mouse at 10 to 20 uCi after 60 mins; format: ADME, organism-based; conditions: in vivo, 1 h; in short: as §1
[39] = tested on: Brain; experiment: Biodistribution in brain of EMT6 tumor bearing BALB/c mouse at 10 to 20 uCi after 30 mins; format: ADME, organism-based; conditions: in vivo, 0.5 h; in short: as §1
[40] = tested on: Kidney; experiment: Biodistribution in kidney of mouse EMT6 tumor bearing BALB/c mouse at 10 to 20 uCi after 60 mins; format: ADME, organism-based; conditions: in vivo, 1 h; in short: as §1

COc1cc2c(cc1OC)CN(CCCCNC(=O)c1cc(I)ccc1OCC[18F])CC2
Drug uptake [1]: 3.22 % ID/g
Drug uptake [2]: 3.39 % ID/g
Drug uptake [3]: 0.44 % ID/g
Drug uptake [4]: 4.3 % ID/g
Drug uptake [5]: 17.43 % ID/g
Drug uptake [6]: 9.71 % ID/g
Drug uptake [7]: 1.04 % ID/g
Drug uptake [8]: 4.25 % ID/g
Drug uptake [9]: 37.26 % ID/g
Drug uptake [10]: 4.6 % ID/g
Drug uptake [11]: 0.99 % ID/g
Drug uptake [12]: 2.81 % ID/g
Drug uptake [13]: 36.07 % ID/g
Drug uptake [14]: 2.54 % ID/g
Drug uptake [15]: 2.37 % ID/g
Drug uptake [16]: 0.6 % ID/g
Drug uptake [17]: 1.31 % ID/g
Drug uptake [18]: 1.92 % ID/g
Drug uptake [19]: 1 % ID/g
Drug uptake [20]: 2.72 % ID/g
Drug uptake [21]: 1.36 % ID/g
Drug uptake [22]: 0.36 % ID/g
Drug uptake [23]: 0.37 % ID/g
Drug uptake [24]: 17.35 % ID/g
Drug uptake [25]: 1.52 % ID/g
Drug uptake [26]: 0.55 % ID/g
Drug uptake [27]: 0.83 % ID/g
Drug uptake [28]: 0.62 % ID/g
Drug uptake [29]: 1.12 % ID/g
Drug uptake [30]: 2.59 % ID/g
Drug uptake [31]: 1.92 % ID/g
Drug uptake [32]: 7.31 % ID/g
Drug uptake [33]: 1.67 % ID/g
Drug uptake [34]: 2.34 % ID/g
Drug uptake [35]: 3.92 % ID/g
Drug uptake [36]: 4.07 % ID/g
Drug uptake [37]: 2.32 % ID/g
Drug uptake [38]: 1.61 % ID/g
Drug uptake [39]: 0.44 % ID/g
Drug uptake [40]: 9.36 % ID/g
